Shown are actives, neighbours in structure and some others; about 3.8% of the full set was active somewhere.
Beta apoptosis – inhibitors of cytokine-induced beta cell apoptosis, primary screen, luminescence. INS-1E cytokine-induced death, ATP luminescence, 48 h; percent of positive-control rescue, neutral wells zero. protection from apoptosis, % (no concentration beside the values). hit rate 0.8% among 300,000;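 active means Every replicate reaches about 75%, or at least half do and their mean reaches it too, limit read from the data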;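 further: higher means more ATP so stronger rescue from cytokine killing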
ANO1 block – TMEM16A chloride channel inhibitors, primary screen, cell-based, HTS | AID 588511, 2011 | hit rate 1.2% among 310,000 | HEK293 TMEM16A/YFP iodide influx fluorescence, ionomycin | Anoctamin-1 (Mus musculus), Q8BHY3 | normalized B-score (activity score, 25-100; higher = stronger inhibition) at 10 µM;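 active means ratio plate-corrected score three or more library SD toward inhibition, starting fluorescence score within five deviations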;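 further: score derived from kinetic fluorescence span divided by baseline fluorescence per well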
ANO1 activ – TMEM16A chloride channel activators or potentiators, primary screen, cell-based, HTS; Anoctamin-1 (Mus musculus), Q8BHY3; B-score at 10 µM; hit rate 0.3% among 340,000; HEK293 TMEM16A/YFP-H148Q/I152L, iodide quench fluorescence; hits give low values;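 active means fluorescence-ratio B-score plate-corrected deviation score at least 3 library SD below zero, with starting fluorescence score within 5 deviations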;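 further: channel opened by trigger with iodide after compound preincubation; score built on the fluorescence ratio of max minus min over baseline; more negative score means more quench and so TMEM16A activation or potentiation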
MC4R barr agon – MC4R agonists recruiting beta-arrestin, primary screen, cell-based, luminescence, agonist arm of biased-ligand search; U2OS MC4R beta-arrestin complementation; percent of melanotan II response, DMSO zero; activation, % at 8.9 µM; hit rate 0.98% among 360,000; Melanocortin receptor 4 (Homo sapiens), P32245; AID 540308, 2011;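 active means activation above a per-plate cutoff, the mean activation of sample wells on that plate plus 3 SD, cut at about 8% in these data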
Target sequence (P32245 whole entry, looked up): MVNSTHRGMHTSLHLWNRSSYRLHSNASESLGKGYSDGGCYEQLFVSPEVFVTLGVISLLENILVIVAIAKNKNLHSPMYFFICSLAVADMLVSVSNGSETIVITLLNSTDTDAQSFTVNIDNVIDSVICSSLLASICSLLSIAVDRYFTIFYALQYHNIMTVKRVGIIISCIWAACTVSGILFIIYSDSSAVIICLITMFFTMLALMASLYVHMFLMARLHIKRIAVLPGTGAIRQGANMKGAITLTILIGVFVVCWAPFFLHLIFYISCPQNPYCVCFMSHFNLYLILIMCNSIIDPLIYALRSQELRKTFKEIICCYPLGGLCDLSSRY
MC4R antagonist – MC4R antagonists of cAMP signaling, primary screen, cell-based, TR-FRET, antagonist arm of biased-ligand search; Melanocortin receptor 4 (Homo sapiens), P32245; MC4R-expressing cells, MTII-stimulated cAMP, LANCE TR-FRET; inhibition, % at 6.5 µM; hit rate 0.48% among 360,000; AID 540295, 2011;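 active means inhibition above its plate's cutoff, the mean of tested wells on that plate plus 3 SD, cut at about 29% in these data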
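material = U2OS cells stably expressing human melanocortin 4 receptor (MC4R) | also added = Melanotan II challenge | dosing = single nominal compound dose of 6.5 µM | detection = TR-FRET with Eu-cAMP and labeled anti-cAMP, 671 nm | replication = singlicate | timing = compound 30 min, challenge 1 h, detection 1 h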
CSC inhib – cancer stem cell viability inhibitors, primary screen, luminescence | cancer stem cell-like cells viability | inhibition, % at 7.5 µM | hit rate 1.1% among 300,000; in the data active means inhibition above about 75%; tested in HMLE shEcad cells
Numbers stand for hits.

`CC(C)(C)NC(=O)/C(=C/c1ccco1)c1ccccc1` gave Beta apoptosis inactive, ANO1 block inactive, ANO1 activ inactive, MC4R barr agon inactive and MC4R antagonist inactive.
Screening O=S(=O)(/C=C/C=C/S(=O)(=O)c1ccccc1)c1ccccc1 returned ANO1 activ inactive, MC4R barr agon inactive and MC4R antagonist inactive.
Screening O=C(Nc1cccc(Cl)c1)Nc1cc(S(=O)(=O)N2CCCCC2)ccc1Cl returned Beta apoptosis inactive, ANO1 block inactive, ANO1 activ inactive, MC4R barr agon inactive, MC4R antagonist inactive and CSC inhib 86.6.
Screening CCOc1ccc(OCC(=O)OCc2cc(=O)n3cc(Br)ccc3n2)cc1 returned Beta apoptosis inactive, ANO1 activ -10, MC4R barr agon inactive, MC4R antagonist inactive and CSC inhib inactive.
Screening Cc1ccc(CSCCNC(=O)c2ccc(Cl)c(S(=O)(=O)N3CCOCC3)c2)cc1 returned Beta apoptosis inactive, ANO1 block 25, ANO1 activ inactive, MC4R barr agon inactive, MC4R antagonist inactive and CSC inhib inactive.
Screening COc1ccc(N=Cc2[nH]c3ccccc3c2O)cc1 returned Beta apoptosis inactive, ANO1 block inactive, ANO1 activ -7.6, MC4R barr agon inactive, MC4R antagonist inactive and CSC inhib inactive.
For Cc1onc(-c2c(F)cccc2Cl)c1C(=O)Nc1nccs1 the results were Beta apoptosis inactive, ANO1 block inactive, ANO1 activ inactive, MC4R barr agon inactive and MC4R antagonist inactive.
`Cc1ccc(-n2nnnc2SCC(=O)c2cc(C)n(-c3cc(C)on3)c2C)c(C)c1` gave Beta apoptosis inactive, ANO1 block inactive, ANO1 activ inactive, MC4R barr agon inactive, MC4R antagonist inactive and CSC inhib 140.
`C=CCn1c(COc2cccc3ccc(C)nc23)nnc1SCC(=O)O` gave Beta apoptosis inactive, ANO1 block inactive, ANO1 activ inactive, MC4R barr agon inactive, MC4R antagonist inactive and CSC inhib inactive.
`CCCc1ccc2oc(C(=O)N3CCN(C4CCS(=O)(=O)C4)CC3)c(C)c2c1` (stereo unspecified) gave Beta apoptosis inactive, ANO1 block inactive, ANO1 activ inactive, MC4R barr agon inactive, MC4R antagonist inactive and CSC inhib inactive.
For CS(=O)(=O)c1ccc(C(=O)OCc2nnc(-c3ccc(Cl)cc3)o2)cc1[N+](=O)[O-] the results were Beta apoptosis inactive, ANO1 block 25, ANO1 activ inactive, MC4R barr agon inactive, MC4R antagonist inactive and CSC inhib inactive.
COc1ccc(NC(=O)c2ccc3c(c2)NC(=O)CS3)cc1S(=O)(=O)Nc1ccc(Br)cc1 was read as Beta apoptosis inactive, ANO1 block inactive, ANO1 activ inactive, MC4R barr agon inactive, MC4R antagonist inactive and CSC inhib 79.6.
For COC(=O)C[C@H]1C[C@H]2c3cc(NC(=O)C4CCOCC4)ccc3O[C@H]2[C@@H](CO)O1 the results were MC4R barr agon inactive and MC4R antagonist inactive.
COc1cc2c(cc1NC(=O)c1cccc([N+](=O)[O-])c1C)oc1ccccc12 was read as Beta apoptosis inactive, ANO1 block inactive, ANO1 activ inactive, MC4R barr agon inactive, MC4R antagonist inactive and CSC inhib 101.7.
For Oc1ccc(Cl)cc1-c1cc(-c2cccc(Br)c2)n[nH]1 the results were Beta apoptosis inactive, ANO1 block inactive, ANO1 activ inactive, MC4R barr agon inactive, MC4R antagonist inactive and CSC inhib 90.
Screening CC[C@@H]1CC=C[C@H]2[C@H]1C(=O)N(Cc1ccccc1)[C@H]2c1ccc(C(F)(F)F)cc1 returned Beta apoptosis inactive, ANO1 block inactive, ANO1 activ inactive, MC4R barr agon inactive, MC4R antagonist inactive and CSC inhib inactive.
NC(=NCCc1ccccc1)c1cccc([N+](=O)[O-])c1 was read as Beta apoptosis inactive, ANO1 block inactive, ANO1 activ inactive, MC4R barr agon inactive, MC4R antagonist inactive and CSC inhib inactive.
For Cc1ccc(C)c(OCC(=O)NCC(c2ccco2)N2CCCCC2)c1 (stereo unspecified) the results were Beta apoptosis inactive, ANO1 block inactive, ANO1 activ inactive, MC4R barr agon inactive, MC4R antagonist inactive and CSC inhib inactive.
`COCCNc1nc2c(c(=O)n(C)c(=O)n2C)n1Cc1cccc(C(F)(F)F)c1` gave Beta apoptosis 87.1, ANO1 block inactive, ANO1 activ inactive, MC4R barr agon inactive and MC4R antagonist inactive.
Screening Cc1ccc(C(C)C)c(OCC(=O)NCC(c2cccs2)N2CCOCC2)c1 (stereo unspecified) returned Beta apoptosis inactive, ANO1 block 100, ANO1 activ inactive, MC4R barr agon inactive, MC4R antagonist inactive and CSC inhib inactive.
For O=C(c1cc(F)c(F)c(F)c1F)N1CCN(C(=O)C2CCCO2)CC1 (stereo unspecified) the results were Beta apoptosis inactive, ANO1 activ inactive, MC4R barr agon inactive, MC4R antagonist inactive and CSC inhib inactive.
Screening C=C1C(O)[C@@H]2O[C@]3(CC[C@H](/C=C/C(C)[C@@H]4CC(C)=CC5(O[C@H](C[C@@](C)(O)CO)CCC5O)O4)O3)CC[C@H]2O[C@@H]1C(O)CC(C)[C@H]1OC2(CCCCO2)CCC1C (stereo partly specified) returned Beta apoptosis 76.
Cc1cc(Nc2ccc(O)cc2)ccc1N was read as Beta apoptosis inactive and CSC inhib inactive.
`CCN1CCN(S(=O)(=O)c2ccc(Cl)c(C(=O)NCc3nc4ccccc4[nH]3)c2)CC1` gave ANO1 activ inactive, MC4R barr agon inactive and MC4R antagonist inactive.
`CC1C(c2ccccc2)=Nn2c(=O)n(-c3ccccc3)c(=O)n21` (stereo unspecified) gave MC4R barr agon inactive and MC4R antagonist inactive.
Screening Cc1ccc(-c2noc(CCC(=O)N3CCN(c4cccc(C(F)(F)F)c4)CC3)n2)cc1 returned Beta apoptosis inactive, ANO1 block 25, ANO1 activ inactive, MC4R barr agon inactive, MC4R antagonist inactive and CSC inhib inactive.
`O=C(O)CC12CC3CC(C1)CC(n1ncc(NCc4ccco4)c(Cl)c1=O)(C3)C2` gave Beta apoptosis inactive, ANO1 block inactive, ANO1 activ inactive, MC4R barr agon inactive, MC4R antagonist inactive and CSC inhib inactive.
For C[C@@H](CSc1ccc(Br)cc1)CN1CC[C@H](C(C)(C)C)CCC1=O the results were Beta apoptosis inactive, ANO1 activ inactive, MC4R barr agon inactive, MC4R antagonist inactive and CSC inhib 123.
For CCCCCCCCCCCCN1[C@@H](CC(C)=O)c2cc(F)ccc2S1(=O)=O the results were Beta apoptosis inactive, ANO1 block inactive, ANO1 activ inactive, MC4R barr agon inactive, MC4R antagonist inactive and CSC inhib 80.

Source: PubChem
